What all share (assay type): functional
Experiment [1] has as its system Mus musculus. The experiment can be described thus: Antitumor activity was determined for average 7-day weight change against P-388 leukemia in mice at a dose of 75 mg/kg. In outline: (§1)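 Male B6D2F1J mice given 10⁶ P-388 cells ip on day 0, then treated ip once daily on days 1-4 (qd × 4), 5 mice per dose group. Compounds dosed in sterile saline, except one lipophilic thioether given in 10% Tween 80. Mice weighed on days 1 and 7; mean weight per mouse on day 1 and 7-day weight change reported in g and as percent.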

Experiment [2] concerns Mus musculus. The experiment can be described thus: Antitumor activity was determined for 7-day average percent weight change against P-388 leukemia in mice at a dose of 680 mg/kg. In outline:
as §1

Experiment [3] has as its system Mus musculus. The experiment can be described thus: Percent increase in life span against P-388 leukemia in mice was determined at a dose of 340 mg/kg. Conditions: P388. In outline:
(§2)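 Male B6D2F1J mice, 5 per dose group, received 10⁶ P-388 cells ip on day 0. Dosing was ip qd × 4 on days 1-4 in sterile saline, or 10% Tween 80 for the butyl thioether. Median survival times of treated (T) and untreated control (C, 10-17 mice) groups were compared: %ILS = [(T/C) − 1]100. Weights taken on days 1 and 7.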

Experiment [4] concerns Mus musculus. The experiment can be described thus: Antitumor activity was determined for survival range of mice against P-388 leukemia in mice at a dose of 170 mg/kg. The gist of the method: (§3)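 Male B6D2F1J mice implanted ip with 10⁶ P-388 cells on day 0; test agents given ip on days 1–4 (qd × 4) in sterile saline, or in 10% Tween 80 for the lipophilic thioether. Groups of 5 treated mice, with 10–17 untreated controls per experiment. Mice weighed on days 1 and 7 to give the 7-day weight change in g and %. Survival recorded in days as median and range.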

Experiment [5] relates to Mus musculus. In words: Antitumor activity was determined for 7-day average percent weight change against P-388 leukemia in mice at a dose of 300 mg/kg. The gist of the method:
as §1

Experiment [6] relates to Mus musculus. In words: Percent increase in life span against P-388 leukemia in mice was determined at a dose of 150 mg/kg. Conditions: P388. The gist of the method:
as §2

In experiment [7] the test system is Mus musculus. In words: Antitumor activity was determined for survival range of mice against P-388 leukemia in mice at a dose of 600 mg/kg. In outline:
as §3

Experiment [8] relates to Mus musculus. The experiment can be described thus: Antitumor activity was determined for 7-day average percent weight change against P-388 leukemia in mice at a dose of 600 mg/kg. In outline:
as §1

Experiment [9] deals with Mus musculus. The experiment can be described thus: Antitumor activity was determined for survival range of mice against P-388 leukemia in mice at a dose of 85 mg/kg. The gist of the method:
(§4)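 Male B6D2F1J mice, 5 per dose group, implanted ip with 10⁶ P-388 leukemia cells on day 0. Drug given ip daily on days 1-4 (qd × 4) in sterile saline, or in 10% Tween 80 for the butyl thioether. Survival range recorded in days. Untreated control groups had 10-17 animals per experiment. Mice weighed on days 1 and 7.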

Experiment [10] has as its system Mus musculus. In words: Antitumor activity was determined for average 7-day weight change against P-388 leukemia in mice at a dose of 150 mg/kg. The gist of the method:
as §1

Experiment [11] relates to Mus musculus. In words: Antitumor activity was determined for average weight on day 1 against P-388 leukemia in mice at a dose of 85 mg/kg. The gist of the method: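 Male B6D2F1J mice, groups of 5, inoculated ip with 10⁶ P-388 cells on day 0. Drug given ip on days 1-4 (qd × 4) in sterile saline, or in 10% Tween 80 for the poorly water-soluble thioether. Average weight per mouse recorded on day 1, with reweighing on day 7 for percent weight change. Untreated control groups had 10-17 animals per experiment.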

Experiment [12] has as its system Mus musculus. The experiment can be described thus: Antitumor activity was determined for survival range of mice against P-388 leukemia in mice at a dose of 75 mg/kg. In outline: as §4

Broadly, the ILS is how much longer treated animals lived than controls. `CC[C@H]1OC(n2cc(F)c(=O)[nH]c2=O)[C@H](O)[C@@H]1O` (some centres not stated): the values for the Average weight with Mus musculus [1], in the experiment on Mus musculus [10] and in the experiment on Mus musculus [11] were 2 g mouse-1, 1.8 g mouse-1 and 26.2 g mouse-1, respectively. The results for the Weight change with Mus musculus [2], with Mus musculus [5] and in the experiment on Mus musculus [8] were -5%, 3% and -10%, respectively. This molecule also had an increase in lifespan (ILS) at 340 mg/kg in the experiment on Mus musculus [3] of 45%. Also, the Survival range in the experiment with Mus musculus [4] was found to be 13; in the experiment on Mus musculus [7], 17; with Mus musculus [9], 13; in the experiment on Mus musculus [12], 14. Besides, in the experiment with Mus musculus [6], the ILS at 150 mg/kg is 54%.

For the origin of these results see ChEMBL document CHEMBL1122125, “Synthesis and in vivo antitumor activity of potential 5-fluorouracil prodrugs” (1982).
